Assay results of several laboratories.
Protocols differ between the studies behind these lines.
Target: Ephrin type-A receptor 3 (EPHA3, Homo sapiens, UniProt P29320)
Sequence (P29320 1-983, as in one of the studies): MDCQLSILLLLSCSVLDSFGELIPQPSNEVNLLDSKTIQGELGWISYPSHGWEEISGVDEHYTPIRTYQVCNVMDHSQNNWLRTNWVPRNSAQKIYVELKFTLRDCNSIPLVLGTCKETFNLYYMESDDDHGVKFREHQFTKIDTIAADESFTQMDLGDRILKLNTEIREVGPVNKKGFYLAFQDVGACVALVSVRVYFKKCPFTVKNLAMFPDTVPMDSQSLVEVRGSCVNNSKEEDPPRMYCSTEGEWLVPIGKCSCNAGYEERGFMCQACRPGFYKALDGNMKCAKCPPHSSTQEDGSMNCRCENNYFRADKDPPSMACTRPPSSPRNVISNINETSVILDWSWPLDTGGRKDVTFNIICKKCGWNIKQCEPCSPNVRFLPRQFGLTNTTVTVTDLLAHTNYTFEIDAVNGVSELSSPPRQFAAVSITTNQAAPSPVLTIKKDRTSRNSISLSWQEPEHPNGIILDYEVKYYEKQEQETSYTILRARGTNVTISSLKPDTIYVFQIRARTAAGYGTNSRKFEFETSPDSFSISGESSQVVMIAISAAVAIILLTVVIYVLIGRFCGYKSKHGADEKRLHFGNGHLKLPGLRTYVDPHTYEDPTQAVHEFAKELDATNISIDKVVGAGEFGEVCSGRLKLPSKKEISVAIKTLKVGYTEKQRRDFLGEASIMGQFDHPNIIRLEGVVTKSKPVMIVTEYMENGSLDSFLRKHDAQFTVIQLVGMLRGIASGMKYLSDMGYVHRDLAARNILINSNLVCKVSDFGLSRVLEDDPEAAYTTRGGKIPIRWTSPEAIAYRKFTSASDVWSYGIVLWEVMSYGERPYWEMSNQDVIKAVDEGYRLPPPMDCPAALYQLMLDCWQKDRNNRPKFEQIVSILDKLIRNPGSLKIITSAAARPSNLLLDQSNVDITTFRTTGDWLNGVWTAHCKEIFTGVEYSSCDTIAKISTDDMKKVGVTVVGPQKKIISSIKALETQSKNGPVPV

Structure (SMILES) | observed | mode | technique | concentration | measurement | result
COc1ccc2c(c1)O[C@@H](c1ccc(OC)c(OC)c1)C[C@H]2NC(=O)C1(c2ccc3c(c2)OC(F)(F)O3)CC1 | cell-free assay | – | competition with immobilised ligand | 1 µM | remaining binding | 91%
CCCS(=O)(=O)Nc1ccc(F)c(C(=O)c2c[nH]c3ncc(-c4ccc(Cl)cc4)cc23)c1F | enzyme activity | inhibitor | – | 1 µM | inhibition | < 10%
Cc1nc(N2CC[C@@H](O)C2)ncc1-c1cc(C(F)(F)F)cc2[nH]ncc12 | cell-free assay | – | competition with immobilised ligand | 1 µM | remaining binding | 94%
CCCOc1ccc(OC)c(F)c1C(=O)c1ccc(C(=O)N[C@@H]2CNC[C@H]2NC(=O)c2ccc3[nH]ncc3c2)cc1 | enzyme activity | inhibitor | – | 10 µM | remaining activity | 61%
CNC(=O)c1cc(Oc2ccc(NC(=O)Nc3ccc(Cl)c(C(F)(F)F)c3)cc2)ccn1 | enzyme activity | inhibitor | – | 0.3 µM | inhibition | 11%
CO[C@@H](C)c1c(Nc2ccc([C@@H](N(C)C(=O)C3CCS(=O)(=O)CC3)C(F)(F)F)cc2)cnc2cc(Cl)nn12 | cell-free assay | – | competition with immobilised ligand | 1 µM | remaining binding | 90%
CN(C)C1CCN(CC#Cc2nn(C3CCCC3)c3nc(NCc4ccccc4)ncc23)C1 (stereo not shown) | enzyme activity | inhibitor | FRET | 10 µM | inhibition | -3%
CC(C)(C)c1nc2c(s1)c1nc(N)ncc1c1ccc(NS(=O)(=O)c3c(F)cccc3F)c(F)c12 | enzyme activity | inhibitor | radiometric | 1 µM | remaining activity | 92%
CCN(CC)CCNC(=O)c1c(C)[nH]c(/C=C2\C(=O)Nc3ccc(F)cc32)c1C | cell-free assay | – | – | 0.5 µM | remaining signal | 84%
Nc1ncnc2occ(-c3ccc(NC(=O)Nc4cc(C(F)(F)F)ccc4F)cc3)c12 | cell-free assay | – | – | 20 µM | remaining signal | 16%
COc1cccc(CNC(=O)c2nc3scc(COCc4ccc(C(=O)O)cc4)c3c(=O)[nH]2)c1 | cell-free assay | – | competition with immobilised ligand | 1 µM | remaining binding | 91.3%
CN(c1nccc(-c2cnn3ncccc23)n1)C1CC1 | binding | – | – | 1 µM | remaining binding | 100%
CCCCN(CCCC)C(=O)CN1C[C@@H](c2cc(OC)c3c(c2)OCO3)[C@H](C(=O)O)[C@H]1CC(C)(C)CCC | cell-free assay | – | competition with immobilised ligand | 1 µM | remaining binding | 95.3%
CCN(CC)c1ccc(C2=NNC(=O)CC2C)cc1[N+](=O)[O-] (stereo not shown) | enzyme activity | inhibitor | – | 10 µM | remaining activity | 100%
CCOC(=O)c1cc2cc(-c3cc(C(=O)NCc4ccc(C(=O)O)cc4)nn3C)ccc2[nH]1 | cell-free assay | – | competition with immobilised ligand | 0.1 µM | remaining binding | 100%
CS(=O)(=O)CCNCc1ccc(-c2ccc3ncnc(Nc4ccc(OCc5cccc(F)c5)c(Cl)c4)c3c2)o1 | cell-free assay | – | – | 0.5 µM | remaining signal | 98.2%
CC(C)(O)[C@H]1CC[C@H](Nc2ccc3ncc(-c4cccc(C(F)(F)F)c4)n3n2)CC1 | enzyme activity | inhibitor | – | 1 µM | remaining activity | 107%
Cc1ccc(NC(=O)c2ccc(C)c(C(F)(F)F)c2)cc1C#Cc1nn(C2CCC(O)CC2)c2ncnc(N)c12 (stereo not shown) | cell-free assay | – | – | 10 µM | remaining signal | 3%
N#CCCc1ccc2c(c1)-c1[nH]c3ccc([N+](=O)[O-])cc3c1CC(=O)N2 | cell-free assay | – | – | 0.5 µM | remaining signal | 93.9%
CCc1ccccc1C(=O)Nc1n[nH]c2c(C)c(F)c(C3C(C#N)=C(C)N(C)C(C)=C3C#N)cc12 | cell-free assay | – | competition with immobilised ligand | 1 µM | remaining binding | 100%
O=C1NC(=O)c2cc(Nc3ccc(F)cc3)c(Nc3ccc(F)cc3)cc21 | cell-free assay | – | – | 0.5 µM | remaining signal | 96.6%
Cc1ccc(Nc2nccc(N(C)c3ccc4c(C)n(C)nc4c3)n2)cc1S(N)(=O)=O | enzyme activity | inhibitor | – | 0.3 µM | inhibition | 2%
